Results reported in ChEMBL document CHEMBL3826877, “Fatty Acid Amide Hydrolase (FAAH), Acetylcholinesterase (AChE), and Butyrylcholinesterase (BuChE): Networked Targets for the Development of Carbamates as Potential Anti-Alzheimer's Disease Agents” (J Med Chem, 2016).

Experiments:
Acetylcholinesterase [1] = biological target: T1, Acetylcholinesterase (Homo sapiens, UniProt P22303); assay: Inhibition of recombinant human AChE expressed in HEK293 cells using acetylthiocholine iodide as substrate preincubated for 120 mins followed by substrate addition by Ellman's method
T1 sequence (P22303 whole entry): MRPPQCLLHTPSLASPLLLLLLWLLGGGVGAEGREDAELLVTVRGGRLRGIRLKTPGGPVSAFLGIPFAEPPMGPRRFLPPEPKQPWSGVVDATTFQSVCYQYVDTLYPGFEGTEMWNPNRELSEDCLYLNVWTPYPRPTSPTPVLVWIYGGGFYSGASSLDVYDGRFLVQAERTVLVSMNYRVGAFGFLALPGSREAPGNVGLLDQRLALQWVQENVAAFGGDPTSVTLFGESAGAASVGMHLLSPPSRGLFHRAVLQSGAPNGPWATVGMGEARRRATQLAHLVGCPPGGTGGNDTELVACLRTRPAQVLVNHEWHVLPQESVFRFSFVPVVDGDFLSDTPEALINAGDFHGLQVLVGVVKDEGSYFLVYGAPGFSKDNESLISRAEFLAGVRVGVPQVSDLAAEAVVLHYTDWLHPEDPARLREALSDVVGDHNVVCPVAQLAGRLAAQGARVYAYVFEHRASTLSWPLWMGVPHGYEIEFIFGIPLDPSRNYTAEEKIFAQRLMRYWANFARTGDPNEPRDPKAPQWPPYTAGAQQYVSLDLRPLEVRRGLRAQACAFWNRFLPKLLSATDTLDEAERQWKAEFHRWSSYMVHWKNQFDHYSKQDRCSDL
Outline: (§1)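 Ellman assay at 37 °C in 0.1 M phosphate pH 8.0 with 340 µM DTNB, 0.02 U/mL enzyme and 550 µM thiocholine substrate. Enzyme and inhibitor preincubated before substrate: AChE 120 min (one compound 60 min), BuChE 15 or 20 min depending on N-substituent. Non-enzymatic blanks run. […] IC50 by linear regression of % inhibition vs log concentration. Mean of 2-3 independent runs in duplicate.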

[2] = biological target: T2, Fatty-acid amide hydrolase 1 (Rattus norvegicus, UniProt P97612); assay: Inhibition of FAAH in rat brain membrane using N-arachidonoyl-[14C]-ethanolamine as substrate preincubated for 20 mins followed by substrate addition measured after 30 mins by scintillation counting method; assay type: cell membranes
T2 sequence (P97612 whole entry): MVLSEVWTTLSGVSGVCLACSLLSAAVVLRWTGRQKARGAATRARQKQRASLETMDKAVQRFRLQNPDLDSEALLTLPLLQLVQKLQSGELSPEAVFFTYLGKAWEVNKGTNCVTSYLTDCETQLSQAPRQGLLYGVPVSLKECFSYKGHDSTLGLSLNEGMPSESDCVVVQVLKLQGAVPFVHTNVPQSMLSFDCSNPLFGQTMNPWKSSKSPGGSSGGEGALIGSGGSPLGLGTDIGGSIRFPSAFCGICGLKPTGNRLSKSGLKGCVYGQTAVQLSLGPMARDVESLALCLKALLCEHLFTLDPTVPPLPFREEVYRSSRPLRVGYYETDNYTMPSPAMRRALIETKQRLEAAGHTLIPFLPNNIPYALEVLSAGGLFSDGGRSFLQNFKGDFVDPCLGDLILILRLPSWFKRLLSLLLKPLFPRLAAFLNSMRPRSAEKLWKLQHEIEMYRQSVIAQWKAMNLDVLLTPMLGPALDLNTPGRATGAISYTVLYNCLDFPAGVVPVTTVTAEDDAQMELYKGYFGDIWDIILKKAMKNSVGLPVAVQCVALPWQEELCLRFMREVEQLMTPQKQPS
Outline: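 Compound preincubated 20 min at 37 °C with rat brain 10,000 x g membranes (70 µg/sample), then [14C]-AEA (diluted with AEA) added in 50 mM Tris-HCl pH 9.00-10.00, 37 °C, 30 min. [14C]-ethanolamine counted by scintillation after CHCl3/MeOH 1:1 extraction.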

[3] = biological target: T2, Fatty-acid amide hydrolase 1; assay: Inhibition of FAAH in rat brain membrane using N-arachidonoyl-[14C]-ethanolamine as substrate incubated for 30 mins by scintillation counting method; assay type: cell membranes
Outline: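 Rat brain 10,000 x g membrane fraction (70 µg/sample) co-incubated with compound and [14C]-AEA diluted with unlabelled AEA in 50 mM Tris-HCl, pH 9.00-10.00, 37 °C, 30 min. Released [14C]-ethanolamine measured by scintillation of the aqueous phase after CHCl3/MeOH 1:1 extraction.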

Cholinesterase [4] = biological target: T3, Cholinesterase (Homo sapiens, UniProt P06276); assay: Inhibition of human serum BuChE using butyrylthiocholine iodide as substrate preincubated for 20 mins followed by substrate addition by Ellman's method; outline: as §1
T3 sequence (P06276 whole entry): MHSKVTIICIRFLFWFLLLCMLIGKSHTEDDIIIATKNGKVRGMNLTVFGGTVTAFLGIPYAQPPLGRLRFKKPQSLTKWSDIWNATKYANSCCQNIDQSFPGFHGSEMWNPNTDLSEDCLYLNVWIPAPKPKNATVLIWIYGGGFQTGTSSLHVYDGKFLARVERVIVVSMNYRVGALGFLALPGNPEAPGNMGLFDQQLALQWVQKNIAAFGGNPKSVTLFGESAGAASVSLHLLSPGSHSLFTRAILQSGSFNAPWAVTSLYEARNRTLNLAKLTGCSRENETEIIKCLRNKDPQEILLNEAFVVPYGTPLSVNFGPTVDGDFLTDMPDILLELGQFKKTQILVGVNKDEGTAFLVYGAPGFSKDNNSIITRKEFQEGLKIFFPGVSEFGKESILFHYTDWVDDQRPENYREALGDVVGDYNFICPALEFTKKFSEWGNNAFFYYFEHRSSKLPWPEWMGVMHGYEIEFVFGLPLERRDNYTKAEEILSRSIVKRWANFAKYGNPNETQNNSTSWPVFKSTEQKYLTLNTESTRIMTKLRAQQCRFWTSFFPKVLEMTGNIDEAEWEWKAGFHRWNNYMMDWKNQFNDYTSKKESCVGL

SH-SY5Y [5] = assay: Cytotoxicity against human SH-SY5Y assessed as reduction in cell viability at 1 to 25 uM after 24 hrs by MTT assay; assay type: cell-based
Outline: (§2)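 SH-SY5Y neuroblastoma cells grown in DMEM with 2 mM L-glutamine, penicillin/streptomycin and 10% FBS. Cells seeded and cultured overnight at 37°C, 5% CO2. Compounds in DMSO (final under 0.1%) added for 24 h. MTT 0.5 mg/mL added for 3 h, formazan taken up in isopropanol, absorbance read at 620 nm. Viability given relative to vehicle. Three independent experiments in quadruplicate.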

SH-SY5Y [6] = assay: Cytotoxicity against human SH-SY5Y assessed as reduction in cell viability at 50 uM after 24 hrs by MTT assay; assay type: cell-based; outline: as §2
Acetylcholinesterase [7] = biological target: T1, Acetylcholinesterase; assay: Inhibition of recombinant human AChE expressed in HEK293 cells assessed as enzyme carbamoylation using acetylthiocholine iodide as substrate preincubated with enzyme followed by substrate addition by Ellman's method; conditions: TDE = time-dependent effect
Cholinesterase [8] = biological target: T3, Cholinesterase; assay: Inhibition of human serum BuChE assessed as enzyme carbamoylation using butyrylthiocholine iodide as substrate preincubated with enzyme followed by substrate addition by Ellman's method; conditions: TDE = time-dependent effect
Homo sapiens = assay: Binding affinity to AChE in human assessed as enzyme reactivation half life at 8 to 40 mg/kg, po; assay type: functional, organism-based
Cholinesterase [9] = biological target: T3, Cholinesterase; assay: Inhibition of human serum BuChE using butyrylthiocholine iodide as substrate preincubated for 15 mins followed by substrate addition by Ellman's method; outline: as §1
SH-SY5Y [10] = assay: Cytotoxicity against human SH-SY5Y assessed as reduction in cell viability at 1 to 50 uM after 24 hrs by MTT assay; assay type: cell-based; outline: as §2

SMILES | IC50 (Acetylcholinesterase [1]) | IC50 [2] | IC50 [3] | IC50 (Cholinesterase [4]) | Activity (SH-SY5Y [5]) | Activity (SH-SY5Y [6]) | inhibition (Acetylcholinesterase [7]) | inhibition (Cholinesterase [8]) | T1/2 (Homo sapiens) | IC50 (Cholinesterase [9]) | Activity (SH-SY5Y [10])
CCCCCCCNC(=O)Oc1ccc(Cn2cc(COc3ccc4ccc(=O)oc4c3)nn2)cc1 | 0.214 µM | 0.055 µM | 0.354 µM | 0.0159 µM |  |  |  |  |  |  | 
CCCCCCCNC(=O)Oc1cccc(CN(C)CCCOc2ccc3ccc(=O)oc3c2)c1 | 0.0374 µM | 0.0285 µM | 0.161 µM | 0.00136 µM | Non-toxic | Toxic |  |  |  |  | 
CCCCCCCNC(=O)Oc1cccc(CN(C)CCCOc2ccc3c4c(c(=O)oc3c2)CCCC4)c1 | 0.0216 µM | 0.306 µM | 2.49 µM | 0.00027 µM |  |  | tde | tde |  |  | 
CCCCCCCNC(=O)Oc1ccc(-n2cc(COc3ccc4ccc(=O)oc4c3)nn2)cc1 | 158 µM | 0.0213 µM | 0.167 µM | 122 µM |  |  |  |  |  |  | 
CCCCCCCNC(=O)Oc1ccc2c(c1)[C@]1(C)CCN(C)[C@@H]1N2C |  |  |  |  |  |  |  |  | 10 h |  | 
COc1ccc(-c2cc3cc(OCCCN(C)Cc4cccc(OC(=O)NCCCCCc5ccccc5)c4)ccc3oc2=O)cc1 | 0.179 µM | 0.211 µM | 2.83 µM |  |  |  | tde | tde |  | 0.00115 µM | 
O=C(NCCCCCc1ccccc1)Oc1cccc(Cn2cc(COc3ccc4ccc(=O)oc4c3)nn2)c1 | 0.922 µM | 0.0279 µM | 0.157 µM |  |  |  |  |  |  | 0.0427 µM | 
CCCCCCCNC(=O)Oc1cccc(Cn2cc(COc3ccc4ccc(=O)oc4c3)nn2)c1 | 1.04 µM | 0.0326 µM | 0.109 µM | 0.0782 µM |  |  |  |  |  |  | 
CN(CCCOc1ccc2c3c(c(=O)oc2c1)CCCC3)Cc1cccc(OC(=O)NCCCCCc2ccccc2)c1 | 0.0899 µM | 1.39 µM | 3.48 µM |  |  |  | tde | tde |  | 0.00144 µM | 
O=C(NCCCCCc1ccccc1)Oc1ccc(-n2cc(COc3ccc4ccc(=O)oc4c3)nn2)cc1 | 47.9 µM | 0.0433 µM | 0.236 µM |  |  |  |  |  |  | 1.23 µM | 
NC(=O)c1cccc(-c2cccc(OC(=O)NC3CCCCC3)c2)c1 [URB-597] |  |  |  |  |  |  |  |  |  |  | Non-toxic
Cc1cc(=O)oc2cc(OCCCN(C)Cc3cccc(OC(=O)NCCCCCc4ccccc4)c3)ccc12 | 0.0805 µM | 0.135 µM | 0.459 µM |  |  |  | tde | tde |  | 0.00275 µM | 
CN(CCCOc1ccc2cc(-c3ccc(Cl)cc3)c(=O)oc2c1)Cc1cccc(OC(=O)NCCCCCc2ccccc2)c1 | 0.9 µM | 0.265 µM | 1.47 µM |  |  |  | tde | tde |  | 0.00351 µM | 
